Measured values as given in ChEMBL document CHEMBL1121633, “Neuroleptic 4-aryltetrahydropyrrolo[3,4-b]indoles” (1980).

Key:
Rattus norvegicus [1] = assay: Antipsychotic activity was assessed by ability to antagonize the stereotypy induced in rats by d-amphetamine (5 mg/kg, ip) after 1 h; format: functional
How it was run: (§1)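 Rats were housed singly in covered plastic compartments and briefly acclimated. Groups of five received compound ip at doses spaced 0.5 log unit (e.g., 1, 3.2, 10, 32 mg/kg). d-Amphetamine sulfate 5 mg/kg ip was given 1, 5 or 24 h later. One hour after each challenge, at peak amphetamine effect, each rat's most characteristic behavior was rated on a six-point scale.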

Rattus norvegicus [2] = assay: Antipsychotic activity was assessed by ability to antagonize the stereotypy induced in rats by d-amphetamine (5 mg/kg, ip) after 24 h; format: functional; how it was run: as §1
Rattus norvegicus [3] = assay: Antipsychotic activity was assessed by ability to antagonize the stereotypy induced in rats by d-amphetamine (5 mg/kg, ip) after 5 h; format: functional; how it was run: as §1
Rattus norvegicus [4] = assay: Antipsychotic activity was assessed by ability to antagonize the stereotypy induced in rats by d-amphetamine (5 mg/kg, ip) after 1 h; Range is 3.2-10; format: functional; how it was run: as §1
Rattus norvegicus [5] = assay: Antipsychotic activity was assessed by ability to antagonize the stereotypy induced in rats by d-amphetamine (5 mg/kg, ip) after 5 h; Range is 3.2-10; format: functional; how it was run: as §1
Rattus norvegicus [6] = assay: Antipsychotic activity was assessed by ability to antagonize the stereotypy induced in rats by d-amphetamine (5 mg / kg, ip) after 1 h; format: functional; how it was run: as §1
Rattus norvegicus [7] = assay: Antipsychotic activity was assessed by ability to antagonize the stereotypy induced in rats by d-amphetamine (5 mg / kg, ip) after 5 h; format: functional; how it was run: as §1
Rattus norvegicus [8] = assay: Antipsychotic activity was assessed by ability to antagonize the stereotypy induced in rats by d-amphetamine (5 mg/kg, ip) after 1 h; Range is 10-32; format: functional; how it was run: as §1
Rattus norvegicus [9] = assay: Antipsychotic activity was assessed by ability to antagonize the stereotypy induced in rats by d-amphetamine (5 mg / kg, ip) after 1 h; Range is 1.0-3.2; format: functional; how it was run: as §1
Rattus norvegicus [10] = assay: Antipsychotic activity was assessed by ability to antagonize the stereotypy induced in rats by d-amphetamine (5 mg / kg, ip) after 24 h; Range is 3.2-10; format: functional; how it was run: as §1
Rattus norvegicus [11] = assay: Antipsychotic activity was assessed by ability to antagonize the stereotypy induced in rats by d-amphetamine (5 mg / kg, ip) after 5 h; Range is 1.0-3.2; format: functional; how it was run: as §1
Rattus norvegicus [12] = assay: Antipsychotic activity was assessed by ability to antagonize the stereotypy induced in rats by d-amphetamine (5 mg / kg, ip) after 5 h; Range is 10-32; format: functional; how it was run: as §1
Rattus norvegicus [13] = assay: Antipsychotic activity was assessed by ability to antagonize the stereotypy induced in rats by d-amphetamine (5 mg / kg, ip) after 1 h; Range is 3.2-5.6; format: functional; how it was run: as §1
Rattus norvegicus [14] = assay: Antipsychotic activity was assessed by ability to antagonize the stereotypy induced in rats by d-amphetamine (5 mg / kg, ip) after 1 h; Range is 0.1-0.32; format: functional; how it was run: as §1
Rattus norvegicus [15] = assay: Antipsychotic activity was assessed by ability to antagonize the stereotypy induced in rats by d-amphetamine (5 mg / kg, ip) after 24 h; Range is 1.0-3.2; format: functional; how it was run: as §1
Rattus norvegicus [16] = assay: Antipsychotic activity was assessed by ability to antagonize the stereotypy induced in rats by d-amphetamine (5 mg / kg, ip) after 5 h; Range is 0.1-0.32; format: functional; how it was run: as §1
Rattus norvegicus [17] = assay: Antipsychotic activity was assessed by ability to antagonize the stereotypy induced in rats by d-amphetamine (5 mg / kg, ip) after 1 h; Range is 3.2-10
Rattus norvegicus [18] = assay: Antipsychotic activity was assessed by ability to antagonize the stereotypy induced in rats by d-amphetamine (5 mg / kg, ip) after 24 h; format: functional; how it was run: as §1

Question: What does the source list for `Cl.Fc1ccc(-n2c3c(c4cc(F)ccc42)CNC3)cc1`?
Answer: ED50 (Rattus norvegicus [1]): > 32 mg/kg; ED50 (Rattus norvegicus [2]): 32 mg/kg; ED50 (Rattus norvegicus [3]): > 32 mg/kg

Question: For `Cl.O=C(CCCN1Cc2c(n(-c3ccc(F)cc3)c3ccc(F)cc23)C1)c1ccc(F)cc1`, which ED50 (Rattus norvegicus [4]) is on record?
Answer: The ED50 was 3.2 mg/kg.

Question: And the ED50 (Rattus norvegicus [2])?
Answer: The ED50 was > 10 mg/kg.

Question: What about the ED50 (Rattus norvegicus [5]) of the same compound?
Answer: Its ED50 is 3.2 mg/kg.

Question: `CCOC(=O)N1Cc2[nH]c3ccc(F)cc3c2C1.Cl` was tested. Which ED50 (Rattus norvegicus [6]) did it give?
Answer: The ED50 was > 32 mg/kg.

Question: And the ED50 (Rattus norvegicus [7])?
Answer: Its ED50 is > 32 mg/kg.

Question: `Cl.O=C(CCCCN1Cc2c(n(-c3ccc(F)cc3)c3ccc(F)cc23)C1)c1ccc(F)cc1` was tested. Which ED50 (Rattus norvegicus [6]) did it give?
Answer: The ED50 was 32 mg/kg.

Question: And the ED50 (Rattus norvegicus [7])?
Answer: The ED50 was > 32 mg/kg.

Question: What does the source list for `Cl.Fc1ccc(-n2c3c(c4cc(F)ccc42)CN(CCc2ccccc2)C3)cc1`?
Answer: ED50 (Rattus norvegicus [6]): > 32 mg/kg; ED50 (Rattus norvegicus [7]): > 32 mg/kg

Question: What does the source list for `Cl.Fc1ccc(-n2c3c(c4cc(F)ccc42)CN(Cc2ccccc2)C3)cc1`?
Answer: ED50 (Rattus norvegicus [6]): > 32 mg/kg; ED50 (Rattus norvegicus [7]): > 32 mg/kg

Question: For `Cl.OC(CCCN1Cc2c(n(-c3ccc(F)cc3)c3ccc(F)cc23)C1)c1ccccc1` (stereo unspecified), which ED50 (Rattus norvegicus [8]) is on record?
Answer: The ED50 was 10 mg/kg.

Question: What about the ED50 (Rattus norvegicus [2]) of the same compound?
Answer: Its ED50 is > 32 mg/kg.

Question: And the ED50 (Rattus norvegicus [3])?
Answer: The ED50 was > 10 mg/kg.

Question: For `CCCN1Cc2c(n(-c3ccc(F)cc3)c3ccc(F)cc23)C1.I`, which ED50 (Rattus norvegicus [6]) is on record?
Answer: Its ED50 is > 32 mg/kg.

Question: What about the ED50 (Rattus norvegicus [7]) of the same compound?
Answer: The ED50 was > 32 mg/kg.

Question: `Cl.OC(CCCN1Cc2c(n(-c3ccc(F)cc3)c3ccc(F)cc23)C1)c1ccc(F)cc1` (stereo unspecified) was tested. Which ED50 (Rattus norvegicus [9]) did it give?
Answer: Its ED50 is 1 mg/kg.

Question: What about the ED50 (Rattus norvegicus [10]) of the same compound?
Answer: Its ED50 is 3.2 mg/kg.

Question: What about the ED50 (Rattus norvegicus [11]) of the same compound?
Answer: The ED50 was 1 mg/kg.

Question: How did the ED50 (Rattus norvegicus [6]) turn out when `Cl.OC(CCCCN1Cc2c(n(-c3ccc(F)cc3)c3ccc(F)cc23)C1)c1ccc(F)cc1` (stereo unspecified) was run?
Answer: Its ED50 is > 32 mg/kg.

Question: What about the ED50 (Rattus norvegicus [12]) of the same compound?
Answer: The ED50 was 10 mg/kg.

Question: `CCOC(=O)N1Cc2c(n(-c3ccc(F)cc3)c3ccc(F)cc23)C1` was tested. Which ED50 (Rattus norvegicus [1]) did it give?
Answer: The ED50 was > 32 mg/kg.

Question: And the ED50 (Rattus norvegicus [3])?
Answer: Its ED50 is > 32 mg/kg.

Question: For `CN1Cc2c(n(-c3ccc(F)cc3)c3ccc(F)cc23)C1.Cl`, which ED50 (Rattus norvegicus [13]) is on record?
Answer: The ED50 was 3.2 mg/kg.

Question: What about the ED50 (Rattus norvegicus [7]) of the same compound?
Answer: The ED50 was > 10 mg/kg.

Question: `Cl.OC(CCCN1CCc2c(c3cc(F)ccc3n2-c2ccc(F)cc2)C1)c1ccc(F)cc1` (stereo unspecified) was tested. Which ED50 (Rattus norvegicus [14]) did it give?
Answer: The ED50 was 0.1 mg/kg.

Question: What about the ED50 (Rattus norvegicus [15]) of the same compound?
Answer: Its ED50 is 1 mg/kg.

Question: What about the ED50 (Rattus norvegicus [16]) of the same compound?
Answer: Its ED50 is 0.1 mg/kg.

Question: How did the ED50 (Rattus norvegicus [6]) turn out when `Cl.O=C(CCCN1Cc2c(n(-c3ccc(F)cc3)c3ccc(F)cc23)C1)c1ccccc1` was run?
Answer: Its ED50 is > 32 mg/kg.

Question: What about the ED50 (Rattus norvegicus [7]) of the same compound?
Answer: The ED50 was > 32 mg/kg.

Question: What does the source list for `CN(C)CCCN1c2ccccc2Sc2ccc(Cl)cc21` [CHLORPROMAZINE]?
Answer: ED50 (Rattus norvegicus [17]): 3.2 mg/kg; ED50 (Rattus norvegicus [18]): 56 mg/kg; ED50 (Rattus norvegicus [7]): 17.8 mg/kg
